Measured values taken from ChEMBL document CHEMBL2150955, “Design, synthesis and evaluation of N-(substituted benzothiazol-2-yl)amides as anticonvulsant and neuroprotective” (Eur J Med Chem, 2012).
Calls of active or inactive are those of the source. The calls are words filed in the database; no cut-off is given here.

Assays:
[1] = system: Mus musculus; assay: CNS depressant activity in mouse assessed as immobility time at 100 mg/kg, ip measured 60 mins post dose by porsolt's swimming pool test; type: organism-based; parameters: dose 100 mg/kg, route intraperitoneal; details: in vivo, 1 h
Procedure, shortened: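 Behavioral depression was measured by Porsolt's swim test in albino mice of either sex. Immobility time (s) was recorded 24 h before as the control and again 60 min after treatment. Values are mean ± SEM of six mice, compared with Student's t test.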

[2] = system: Mus musculus; assay: Neurotoxicity in ip dosed mouse assessed as minimal motor impairment after 0.5 hrs by rotarod test; type: toxicity, organism-based; details: in vivo
Procedure, shortened: (§1)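 Albino mice of either sex (25-30 g) received 30, 100 or 300 mg/kg (n = 6). Neurological deficit was assessed on the rotarod at 0.5 h and 4 h. The value recorded is the minimum dose producing neurotoxicity in half or more of the mice; 300 mg/kg is the maximum dose.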

[3] = system: Mus musculus; assay: Anticonvulsant activity in ip dosed mouse assessed as compound concentration causing protection against maximal electroshock-induced seizures in half or more test animals after 0.5 hrs; type: functional; details: read-out: MED
Procedure, shortened: (§2)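 Albino mice of either sex (25-30 g), housed under standard conditions with free access to pellet diet and water. Compounds given at 30, 100 and 300 mg/kg (n = 6). MES and scPTZ seizures were read at 0.5 h and 4 h. The value recorded is the minimum dose protecting half or more of the mice; 300 mg/kg is the maximum dose.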

[4] = system: Mus musculus; assay: Anticonvulsant activity in mouse assessed as protection against subcutaneous pentylenetetrazol-induced seizures at 300 mg/kg, ip after 4 hrs; type: functional, organism-based; parameters: dose 300 mg/kg; procedure, shortened: as §2
[5] = system: Mus musculus; assay: Anticonvulsant activity in mouse assessed as protection against subcutaneous pentylenetetrazol-induced seizures at 300 mg/kg, ip after 0.5 hrs; type: functional, organism-based; parameters: dose 300 mg/kg; procedure, shortened: as §2
[6] = system: Mus musculus; assay: Neurotoxicity in ip dosed mouse assessed as minimal motor impairment after 4 hrs by rotarod test; type: toxicity, organism-based; details: in vivo; procedure, shortened: as §1
[7] = system: Mus musculus; assay: Anticonvulsant activity in ip dosed mouse assessed as compound concentration causing protection against maximal electroshock-induced seizures in half or more test animals after 4 hrs; type: functional; details: read-out: MED; procedure, shortened: as §2
[8] = system: Mus musculus; assay: Anticonvulsant activity in ip dosed mouse assessed as compound concentration causing protection against subcutaneous pentylenetetrazol-induced seizures in half or more test animals after 0.5 hrs; type: functional; details: read-out: MED; procedure, shortened: as §2
[9] = system: Mus musculus; assay: Neurotoxicity in mouse assessed as minimal motor impairment at 300 mg/kg, ip after 4 hrs by rotarod test; type: toxicity, organism-based; parameters: dose 300 mg/kg, route intraperitoneal; details: in vivo; procedure, shortened: as §1
[10] = system: Mus musculus; assay: Anticonvulsant activity in ip dosed mouse assessed as compound concentration causing protection against subcutaneous pentylenetetrazol-induced seizures in half or more test animals after 4 hrs; type: functional; details: read-out: MED; procedure, shortened: as §2
[11] = system: Mus musculus; assay: Anticonvulsant activity in mouse assessed as protection against maximal electroshock-induced seizures at 300 mg/kg, ip after 0.5 hrs; type: functional, organism-based; parameters: dose 300 mg/kg; procedure, shortened: as §2
[12] = system: Mus musculus; assay: Neurotoxicity in mouse assessed as minimal motor impairment at 300 mg/kg, ip after 0.5 hrs by rotarod test; type: toxicity, organism-based; parameters: dose 300 mg/kg, route intraperitoneal; details: in vivo; procedure, shortened: as §1
[13] = system: Mus musculus; assay: Anticonvulsant activity in ip mouse assessed as protection against subcutaneous pentylenetetrazol-induced seizures; type: functional
Procedure, shortened: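 This is the Phase II quantitation in albino mice of either sex (25-30 g). […] TD50 came from the rotarod test, read 30 min after dosing. The protective index is TD50/ED50.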

[14] = system: Mus musculus; assay: Hepatotoxicity in mouse assessed as effect on alkaline phosphatase level at 30 mg/kg/day, po dosed for 2 weeks relative to control; type: toxicity, organism-based; parameters: route oral; details: in vivo, 336 h
Procedure, shortened: (§3)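 Serum SGOT, SGPT, alkaline phosphatase, total albumin and total protein were measured in treated mice against controls (n = 6). Data were analysed by ANOVA followed by Student's t test.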

[15] = system: Mus musculus; assay: Hepatotoxicity in mouse assessed as effect on SGOT level at 30 mg/kg, po after 2 weeks relative to control; type: toxicity, organism-based; parameters: dose 30 mg/kg, route oral; details: in vivo, 336 h; procedure, shortened: as §3
[16] = system: Mus musculus; assay: Neuroprotective activity in acrylamide-intoxicated mouse assessed as reduction in brain malonaldehyde level at 50 mg/kg, ip dosed 3 days/week for 3 weeks administered 10 mins before acrylamide challenge by TBARS detection assay; type: functional, organism-based; parameters: dose 50 mg/kg
Procedure, shortened: (§4)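 Mice were given acrylamide to induce brain degeneration, with compound administered 10 min before the acrylamide. Brain MDA (lipid peroxidation) and LDH activity were measured against controls. Values are mean ± SEM of six animals, compared with Student's t test.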

[17] = system: Mus musculus; assay: Hepatotoxicity in mouse assessed as effect on SGPT level at 30 mg/kg/day, po dosed for 2 weeks relative to control; type: toxicity, organism-based; parameters: route oral; details: in vivo, 336 h; procedure, shortened: as §3
[18] = system: Mus musculus; assay: Hepatotoxicity in mouse assessed as effect on total protein level at 30 mg/kg/day, po dosed for 2 weeks relative to control; type: toxicity, organism-based; parameters: route oral; details: in vivo, 336 h; procedure, shortened: as §3
[19] = system: Mus musculus; assay: Hepatotoxicity in mouse assessed as effect on total albumin level at 30 mg/kg/day, po dosed for 2 weeks relative to control; type: toxicity, organism-based; parameters: route oral; details: in vivo, 336 h; procedure, shortened: as §3
[20] = system: Mus musculus; assay: Neuroprotective activity in acrylamide-intoxicated mouse assessed as reduction in brain LDH level at 50 mg/kg, ip dosed 3 days/week for 3 weeks administered 10 mins before acrylamide challenge by spectrophotometry; type: functional, organism-based; parameters: dose 50 mg/kg; procedure, shortened: as §4
[21] = system: Mus musculus; assay: Anticonvulsant activity in ip dosed mouse assessed as protection against maximal electroshock-induced seizures; type: functional

SMILES	Time [1]	MTC [2]	minimal effective dose [3]	Activity [4]	Activity [5]	MTC [6]	minimal effective dose [7]	minimal effective dose [8]	Activity [9]	minimal effective dose [10]	Activity [11]	Activity [12]	ED50 [13]	further results
O=C(CCC(=O)c1ccccc1)Nc1nc2ccc(Br)cc2s1	162 s			inactive	inactive	300 mg/kg	300 mg/kg				inactive	Non-toxic		
CCCC(CCC)C(=O)[O-].[Na+] [VALPROATE SODIUM]													149 mg/kg	
O=C1NC(=O)C(c2ccccc2)(c2ccccc2)N1 [PHENYTOIN]		100 mg/kg	30 mg/kg	inactive	inactive	100 mg/kg	30 mg/kg						> 300 mg/kg	
CC(=O)c1ccc2nc(NC(=O)CCC(=O)c3ccccc3)sc2c1	168.3 s				inactive		100 mg/kg		Non-toxic	300 mg/kg	inactive	Non-toxic		

Now from value to molecule, other results behind:

Time [1]	SMILES	MTC [2]	minimal effective dose [3]	Activity [4]	Activity [5]	MTC [6]	minimal effective dose [7]	minimal effective dose [8]	Activity [9]	minimal effective dose [10]	Activity [11]	Activity [12]	ED50 [13]	further results
158.1 s	O=C(Nc1nc2cc(Cl)c(F)cc2s1)c1ccccc1C(=O)c1ccccc1	300 mg/kg	300 mg/kg	inactive	inactive	300 mg/kg	300 mg/kg							
177 s	COc1ccc2nc(NC(=O)c3ccccc3C(=O)c3ccccc3)sc2c1						100 mg/kg	300 mg/kg	Non-toxic	300 mg/kg	inactive	Non-toxic		
130 s	Cc1ccc2nc(NC(=O)CCC(=O)c3ccccc3)sc2c1		100 mg/kg				100 mg/kg	300 mg/kg	Non-toxic	300 mg/kg		Non-toxic		Activity [14]: Non-toxic; Activity [15]: Non-toxic; Activity [16]: Active; Activity [17]: Non-toxic; Activity [18]: Toxic; Activity [19]: Non-toxic; Activity [20]: Active
160 s	O=C(CCC(=O)c1ccccc1)Nc1nc2ccc(F)cc2s1			inactive	inactive		300 mg/kg		Non-toxic		inactive	Non-toxic		
179.5 s	NC(=O)N1c2ccccc2C=Cc2ccccc21 [CARBAMAZEPINE]	100 mg/kg	30 mg/kg			300 mg/kg	100 mg/kg	100 mg/kg		300 mg/kg			> 100 mg/kg	ED50 [21]: 8.8 mg/kg
147.3 s	O=C(Nc1nc2ccc(F)cc2s1)c1ccccc1C(=O)c1ccccc1	300 mg/kg			inactive	300 mg/kg	100 mg/kg			300 mg/kg	inactive			
